The results in this text go back to ChEMBL document CHEMBL1158782, “Cytotoxic germacrane sesquiterpenes from the aerial parts of Santolina insularis” (J Nat Prod, 2005).

Experiment [1] can be described thus: Cytotoxicity against mouse peritoneal macrophages cells after 24 hrs by MTT assay. The settings on record: Macrophage. In kind it is cell-based. Put shortly:
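Mouse cells harvested 4 days after intraperitoneal 10% thioglycollate, about 70% macrophages. Plated at 1 × 10^5/well and left to adhere for 3 h in DMEM with 10% FBS, 2 mM L-glutamine, 25 mM HEPES, antibiotics and 5 mM sodium pyruvate at 37 °C. Treated 24 h with compounds at 0.1-10 µg/mL. MTT (5 mg/mL) for 3 h, DMSO solubilization, OD490 read.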

The test system of a further experiment is Caco-2. In words: Cytotoxicity against human Caco-2 cells after 24 hrs by MTT assay. In kind it is functional, cell-based. Particulars: Caco-2, 24 h. Put shortly:
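Caco-2 cells kept in DMEM with 10% FBS, 25 mM HEPES, 100 U/mL penicillin and 100 µg/mL streptomycin at 37 °C under humidified 5% CO2. Seeded at 1 × 10^4/well for 48 h, then exposed to compounds (0.1-10 µg/mL) for 24 h. MTT (5 mg/mL) added for 3 h at 37 °C, formazan dissolved in DMSO, OD490 read. IC50 reported.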

Each structure is given as a SMILES string. Where only a bound is given, the exact number is not on record here.

For `CC(=O)O[C@H]1/C=C(\C)CC[C@@H](C(C)C)[C@@H](O)[C@@H]2O[C@@]2(C)C1`, in experiment [1], the half-maximal inhibitory concentration (IC50) is ≥ 10 mg/L. As to `C=C1C[C@@H](O)[C@H](O)[C@]2(C)CC[C@@H](C(C)C)[C@@H](O)[C@@H]1O2`, the IC50 with Caco-2 is 3.7 µM; in experiment [1], ≥ 10 mg/L.

Turning to `C=C1C[C@@H](O)[C@H](O)/C(C)=C\C[C@@H](C(C)C)[C@@H](O)[C@@H]1O`, the IC50 in experiment [1] is ≥ 10 mg/L. Still for that read-out and setting: in the case of `C=C1CC[C@@H](C(C)C)[C@@H](O)/C=C(\C)[C@H](O)CC1=O` it was ≥ 10 mg/L. For `C/C1=C/C[C@@H](C(C)C)[C@@H](O)[C@@H]2O[C@@]2(C)C[C@@H](O)[C@@H]1O`, the values for the IC50 (with Caco-2; in experiment [1]) were 1.1 µM and ≥ 10 mg/L, respectively.

`C=C1C[C@@H](O)/C=C(\C)CC[C@@H](C(C)C)[C@@H](O)C1`: in experiment [1], the IC50 was ≥ 10 mg/L. With `CC(C)[C@@H]1CC[C@]2(C)O[C@H]2[C@H](O)C[C@]2(C)O[C@H]2[C@@H]1O`, the IC50 in experiment [1] is ≥ 10 mg/L. Take `C/C1=C\[C@H](O)C[C@]2(C)O[C@H]2[C@H](O)[C@H](C(C)C)CC1`: the half-inhibitory concentration (IC50) in experiment [1] is ≥ 10 mg/L. Regarding `C/C1=C\[C@H](O)C/C(C)=C/[C@H](O)[C@H](C(C)C)CC1`, the IC50 in experiment [1] is ≥ 10 mg/L.
